Measurements: ChEMBL document CHEMBL4354867, “Validation and Characterization of Five Distinct Novel Inhibitors of Human Cytomegalovirus” (J Med Chem, 2020)
Calls of active or inactive are those of the source. No cut-off for these calls is given here.

What was measured:
Human betaherpesvirus 5 [1] = test: Antiviral activity against pp28-luciferase expressing HCMV Towne infected in human HFF cells assessed as reduction in viral replication treated with compound immediately after viral infection at MOI of 1 PFU/cell followed by compound washout after 6 hrs and measured after 3 days by luciferase reporter gene assay; type: functional
Outline: (§1)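 Time-of-addition in HFFs infected with HCMV Towne (MOI 1). Add-on: compound added at 0, 6, 24 or 48 hpi. Removal: compound added right after infection and washed out after 0, 6, 24 or 48 h. Luciferase read at 72 hpi.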

Human betaherpesvirus 5 [2] = test: Antiviral activity against pp28-luciferase expressing HCMV Towne infected in human HFF cells assessed as reduction in viral replication treated with compound at 24 hrs post viral infection at MOI of 1 PFU/cell and measured after 3 days by luciferase reporter gene assay; type: functional, organism-based; conditions: strain Towne; outline: as §1
Human betaherpesvirus 5 [3] = test: Antiviral activity against HCMV Towne infected in human HFF cells assessed as reduction in viral DNA replication at 5 uM treated with compound following viral infection at MOI of 0.1 PFU/cell by US17 real time PCR analysis; type: functional, organism-based; conditions: strain Towne
Outline: (§2)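 At set time points supernatants were harvested and cells lysed for DNA. Cell-associated viral DNA and supernatant viral DNA quantified by real-time PCR targeting a 151-bp conserved US17 region.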

[4] = Antiviral activity against Mouse Cytomegalovirus Smith (ATCC VR-1399) infected in mouse MEF cells assessed as reduction in plaque formation measured after 3 days by crystal violet staining based assay; type: functional, cell-based, Murine cytomegalovirus (strain Smith); conditions: Murid betaherpesvirus 1, ATCC VR-1399, MEF, 72 h; read-out: EC50
Outline: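 Plaque reduction with MCMV Smith in mouse embryonic fibroblasts, with compound in a carboxymethylcellulose overlay. Assay ended at 3 days and plaques counted after crystal violet staining.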

Human betaherpesvirus 5 [5] = test: Antiviral activity against HCMV Towne infected in human HFF cells assessed as reduction in viral entry into host cell by measuring nuclear localization of pp65 at 5 uM treated with compound for 24 hrs followed by viral infection at MOI of 0.01 to 1 PFU/cell measured at 2 hrs post infection by immunofluorescence microscopy; type: functional, organism-based; conditions: strain Towne
Outline: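 HFFs on chamber slides pretreated 24 h with compound diluted in serum-free medium, then infected with HCMV Towne for 2 h. Heparin 30 μM as positive entry-block control. Cells methanol-fixed, then stained with anti-pp65 (1:50) and rhodamine anti-mouse IgG, with DAPI. Nuclear pp65 viewed by fluorescence microscopy at 40x; repeated three times.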

Human betaherpesvirus 5 [6] = test: Antiviral activity against HCMV Towne infected in human HFF cells assessed as reduction in viral DNA yields in the supernatant at 5 uM treated with compound following viral infection at MOI of 0.1 PFU/cell by US17 real time PCR analysis; type: functional, organism-based; conditions: strain Towne; outline: as §2
Human gammaherpesvirus 4 = test: Antiviral activity against EBV infected in human AKATA cells assessed as reduction in IgG-induced lytic virus replication measured at 48 hrs post-lytic induction by qRT-PCR analysis; type: functional, organism-based
Human alphaherpesvirus 2 = test: Antiviral activity against HSV 2 infected in African green monkey Vero cells assessed as reduction in plaque formation incubated for 36 hrs by crystal violet staining based assay; type: functional, organism-based; conditions: Human alphaherpesvirus 2, Vero, 36 h; read-out: EC50
Outline: (§3)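 Plaque reduction in Vero cells: virus adsorbed 60 min, then compound added in a carboxymethylcellulose overlay. Plaques counted after 36 h by crystal violet staining.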

Human betaherpesvirus 5 [7] = test: Inhibition of viral protein expression in HCMV Towne infected in human HFF cells assessed as reduction in UL84 expression at 0.1 to 10 uM treated with compound following viral infection at MOI of 1 PFU/cell measured at 72 hrs post infection by Western blot analysis; type: functional, organism-based; conditions: strain Towne
Outline: (§4)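 HFFs infected with HCMV Towne (MOI 1), then treated with compound. Lysates taken at 72 hpi, equal protein loaded on 8–10% Tris-glycine SDS-PAGE and transferred to PVDF. Primary antibodies overnight at 4 °C, HRP secondary, chemiluminescent detection; β-actin as loading control.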

Human betaherpesvirus 5 [8] = test: Antiviral activity against pp28-luciferase harboring UL97 C607Y mutant expressing GCV-resistant HCMV Towne infected in human HFF cells assessed as reduction in viral replication at 0.5 to 3 uM treated with compound following viral infection at MOI of 0.1 PFU/cell and measured at 72 hrs post infection by luciferase reporter gene assay; type: functional, organism-based; conditions: strain Towne
Outline: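 HFFs infected with GCV-resistant pp28-luciferase Towne (MOI 0.1), then treated with a compound dilution series. Luciferase, driven by the UL99 late promoter, read in cell lysates at 72 hpi. Data are mean ± SD of triplicates from a single experiment.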

Human betaherpesvirus 5 [9] = test: Antiviral activity against HCMV Towne infected in human HFF cells assessed as reduction in plaque formation treated with compound following viral infection at MOI of 1 PFU/cell and measured at 10 days post-infection in presence of letermovir by crystal violet staining based assay; type: functional, organism-based; conditions: Human betaherpesvirus 5, strain Towne, 240 h
Human betaherpesvirus 5 [10] = test: Antiviral activity against HCMV TB40 infected in human HFF cells assessed as reduction in plaque formation at 0.1 to 3 uM treated with compound following viral infection at […] measured after 8 days by crystal violet staining analysis; type: functional, organism-based
Outline: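 HFFs (2 × 10⁵/well) infected with HCMV TB40 at about 100 plaques/well for 90 min. Inoculum removed, then DMEM with 0.5% CMC, 4% FBS and compound added. Incubated at 37 °C; plaques stained with crystal violet and counted at 8 dpi. Experiment repeated three times; one representative shown.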

Human betaherpesvirus 5 [11] = test: Antiviral activity against HCMV TB40 infected in human HFF cells assessed as reduction in plaque formation treated with compound following viral infection and incubated for 8 to 10 days by crystal violet staining based assay; type: functional, organism-based; conditions: Human betaherpesvirus 5, TB40, HFF
Human betaherpesvirus 5 [12] = test: Antiviral activity against HCMV Towne infected in human HFF cells assessed as reduction in plaque formation treated with compound following viral infection and incubated for 8 to 10 days by crystal violet staining based assay; type: functional, organism-based; conditions: Human betaherpesvirus 5, strain Towne
HFF = test: Cytotoxicity against human HFF cells assessed as reduction in cell viability incubated for 72 hrs or 10 days by MTT assay; type: cell-based
Outline: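 MTT assay on uninfected cells exposed to compound for 72 h or 8–10 days, matching the antiviral assay durations. MTT (5 mg/mL stock in PBS) added, then 2–3 h at 37 °C. Formazan absorbance read at 560 nm.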

Human betaherpesvirus 5 [13] = test: Inhibition of viral protein expression in HCMV Towne infected in human HFF cells assessed as reduction in pp65 expression at 0.1 to 10 uM treated with compound following viral infection at MOI of 1 PFU/cell measured at 72 hrs post infection by Western blot analysis; type: functional, organism-based; conditions: strain Towne
Outline: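 Lysates taken at 72 hpi, equal protein run on SDS-PAGE and transferred to PVDF. Immunoblot for viral proteins (IE1/2, UL84, UL44, pp65) with β-actin as loading reference, chemiluminescent detection.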

Human betaherpesvirus 5 [14] = test: Antiviral activity againstpp28-luciferase expressing HCMV Towne infected in human HFF cells assessed as reduction in viral replication treated with compound following viral infection at MOI of 1 PFU/cells measured after 3 days in presence of GCV by luciferase reporter gene assay; type: functional, organism-based; conditions: Human betaherpesvirus 5, strain Towne, 72 h
Outline: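 HFFs in 96-well plates were infected with pp28-luciferase Towne HCMV, in which luciferase is driven by the UL99 late promoter, at MOI 1. A dose-response of each drug alone gave its EC₅₀. Combinations started at twice each EC₅₀ in DMEM with 4% FBS, followed by two-fold serial dilutions, and were added after infection. Luciferase was read in cell lysates at 72 hpi. The Bliss ratio is observed over expected inhibition.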

Human betaherpesvirus 5 [15] = test: Antiviral activity against HCMV Towne infected in human HFF cells assessed as reduction in viral DNA replication at 2 uM treated with compound following viral infection at MOI of 0.1 PFU/cell by US17 real time PCR analysis; type: functional, organism-based; conditions: strain Towne; outline: as §2
Human betaherpesvirus 5 [16] = test: Antiviral activity against GCV-resistant HCMV Towne infected in human HFF cells assessed as reduction in plaque formation treated with compound following viral infection and incubated for 8 to 10 days by crystal violet staining based assay; type: functional, organism-based; conditions: Human betaherpesvirus 5, strain Towne
Human betaherpesvirus 5 [17] = test: Antiviral activity against HCMV Towne infected in human HFF cells assessed as reduction in viral DNA yields in the supernatant at 2 uM treated with compound following viral infection at MOI of 0.1 PFU/cell by US17 real time PCR analysis; type: functional, organism-based; conditions: strain Towne; outline: as §2
Human betaherpesvirus 5 [18] = test: Inhibition of viral protein expression in HCMV Towne infected in human HFF cells assessed as reduction in IE2 expression at 0.1 to 10 uM treated with compound following viral infection at MOI of 1 PFU/cell measured at 72 hrs post infection by Western blot analysis; type: functional, organism-based; conditions: strain Towne; outline: as §4
Human betaherpesvirus 5 [19] = test: Inhibition of viral protein expression in HCMV Towne infected in human HFF cells assessed as reduction in UL44 expression at 0.1 to 10 uM treated with compound following viral infection at MOI of 1 PFU/cell measured at 72 hrs post infection by Western blot analysis; type: functional, organism-based; conditions: strain Towne; outline: as §4
Human alphaherpesvirus 1 = test: Antiviral activity against HSV 1 infected in African green monkey Vero cells assessed as reduction in plaque formation incubated for 36 hrs by crystal violet staining based assay; type: functional, organism-based; conditions: Human alphaherpesvirus 1, Vero, 36 h; read-out: EC50; outline: as §3

For `Nc1nc2c(ncn2COC(CO)CO)c(=O)[nH]1` [GANCICLOVIR], the Activity (Human betaherpesvirus 5 [1]; strain Towne) was “Active”, the Activity (Human betaherpesvirus 5 [2]) was “inactive” and the Activity (Human betaherpesvirus 5 [3]) was “Active”. The EC50 [4] was 0.96 µM, the Activity (Human betaherpesvirus 5 [5]) was “inactive” and the Activity (Human betaherpesvirus 5 [6]) was “Active”. It also gave an EC50 (Human gammaherpesvirus 4; human gammaherpesvirus 4, 48 h, read-out: EC50) of 5.2 µM and an EC50 (Human alphaherpesvirus 2) of 580 nM.
For `CCc1ccc(NC(=O)[C@H](Cc2c[nH]c3ccccc23)NC(=O)[C@@H]2Cc3ccccc3CN2)cc1`, the inhibition (Human betaherpesvirus 5 [7]) was “Active”, the Activity (Human betaherpesvirus 5 [8]) was “Active” and the “inhibition (INH)” value (Human betaherpesvirus 5 [1]) was 100%. The Activity (Human betaherpesvirus 5 [2]) was “inactive”, the EC50 (Human betaherpesvirus 5 [9]) was 140 nM and the Activity (Human betaherpesvirus 5 [10]) was “Active”. It also gave an EC50 (Human betaherpesvirus 5 [11]) of 340 nM, an EC50 (Human betaherpesvirus 5 [12]) of 640 nM and a CC50 (HFF) of 86 µM. For the same compound, the inhibition (Human betaherpesvirus 5 [13]) was “Active”, the EC50 (Human betaherpesvirus 5 [14]) was 550 nM and the EC50 [4] was 11.7 µM. For the same compound, the Activity (Human betaherpesvirus 5 [15]) was “Active”, the EC50 (Human betaherpesvirus 5 [16]) was 170 nM and the Activity (Human betaherpesvirus 5 [17]) was “Active”. For the same compound, the EC50 (Human gammaherpesvirus 4) was “Not Active”, the inhibition (Human betaherpesvirus 5 [18]) was “Active” and the inhibition (Human betaherpesvirus 5 [19]) was “Active”. The EC50 (Human alphaherpesvirus 1) was 1780 nM and the EC50 (Human alphaherpesvirus 2) was 1300 nM.
